The target in one test is Transporter (Rattus norvegicus, UniProt Q63380). Kind of test: Displacement of [3H]-dopamine from rat cerebral cortex NET after 7 mins. The class given is tissue-based. A general note: Loss of bound radioactivity is the signal in a displacement assay; it reports binding, not function.
Test [1] deals with Sodium-dependent serotonin transporter (Rattus norvegicus, UniProt P31652). Description: Displacement of [3H]5-HT from rat cerebral cortex SERT after 10 mins. The class given is tissue-based. A digest of the protocol: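 Rat cerebral cortex tissue. Inhibition of [3H]5-HT (27.9 Ci/mmol) uptake, accumulation measured over 10 min. Drug stocks included an added 0.01% (w/v) BSA. Five or more triplicate concentrations bracketing the IC50, converted to Ki by Cheng-Prusoff. Mean ± SEM from three to eight independent experiments.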

Test [2] has as its target Sodium-dependent dopamine transporter (Rattus norvegicus, UniProt P23977). Kind of test: Displacement of [3H]-dopamine from rat striatum DAT after 5 mins. In short, it runs like this:
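Uptake inhibition in rat striatal tissue: [3H]dopamine (45.0 Ci/mmol) accumulation measured over 5 min. Drug stocks contained an extra 0.01% (w/v) BSA. At least five concentrations, each in triplicate, spaced evenly around the IC50. IC50 converted to Ki via Cheng-Prusoff. Average ± SEM of three to eight independent experiments.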

The values below come from ChEMBL document CHEMBL3098014 (Bioorg Med Chem, 2014).

The term Ki denotes the equilibrium dissociation constant of an inhibitor or competing ligand from its target. Read a low Ki as a stronger hold on the target.

Chain of Transporter (Q63380 whole entry): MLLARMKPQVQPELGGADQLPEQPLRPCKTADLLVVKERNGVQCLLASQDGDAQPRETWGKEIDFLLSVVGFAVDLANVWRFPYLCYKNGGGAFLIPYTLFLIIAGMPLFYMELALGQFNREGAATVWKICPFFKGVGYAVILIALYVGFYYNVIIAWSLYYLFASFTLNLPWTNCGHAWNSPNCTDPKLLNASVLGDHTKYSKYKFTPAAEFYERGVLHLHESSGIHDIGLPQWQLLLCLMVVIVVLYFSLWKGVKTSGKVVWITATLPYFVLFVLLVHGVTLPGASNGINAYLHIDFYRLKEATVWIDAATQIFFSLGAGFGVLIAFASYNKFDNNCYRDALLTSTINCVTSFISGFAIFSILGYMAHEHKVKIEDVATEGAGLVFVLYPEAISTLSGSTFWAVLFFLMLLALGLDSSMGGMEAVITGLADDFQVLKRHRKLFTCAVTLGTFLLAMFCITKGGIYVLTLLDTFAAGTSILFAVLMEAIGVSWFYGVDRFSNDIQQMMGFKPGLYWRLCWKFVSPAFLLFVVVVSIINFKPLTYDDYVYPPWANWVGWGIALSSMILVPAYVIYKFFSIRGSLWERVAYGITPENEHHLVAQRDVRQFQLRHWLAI
Chain of Sodium-dependent dopamine transporter (P23977 whole entry): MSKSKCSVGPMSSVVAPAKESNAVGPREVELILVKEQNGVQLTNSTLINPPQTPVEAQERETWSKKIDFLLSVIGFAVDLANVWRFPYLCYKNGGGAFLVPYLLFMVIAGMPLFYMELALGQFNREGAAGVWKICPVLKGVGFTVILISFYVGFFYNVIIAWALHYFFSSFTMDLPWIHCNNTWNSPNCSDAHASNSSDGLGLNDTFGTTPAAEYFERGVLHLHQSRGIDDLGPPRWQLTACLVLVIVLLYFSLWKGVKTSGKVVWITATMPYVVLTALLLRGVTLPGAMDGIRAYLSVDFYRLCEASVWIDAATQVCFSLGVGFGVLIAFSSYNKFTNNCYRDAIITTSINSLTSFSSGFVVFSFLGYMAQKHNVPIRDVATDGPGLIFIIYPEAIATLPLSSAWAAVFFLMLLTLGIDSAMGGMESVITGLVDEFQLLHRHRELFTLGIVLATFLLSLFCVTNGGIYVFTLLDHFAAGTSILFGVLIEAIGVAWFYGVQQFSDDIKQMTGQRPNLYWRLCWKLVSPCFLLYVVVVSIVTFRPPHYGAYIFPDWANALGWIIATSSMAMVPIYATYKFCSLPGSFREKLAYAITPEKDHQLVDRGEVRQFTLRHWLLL
Chain of Sodium-dependent serotonin transporter (P31652 whole entry): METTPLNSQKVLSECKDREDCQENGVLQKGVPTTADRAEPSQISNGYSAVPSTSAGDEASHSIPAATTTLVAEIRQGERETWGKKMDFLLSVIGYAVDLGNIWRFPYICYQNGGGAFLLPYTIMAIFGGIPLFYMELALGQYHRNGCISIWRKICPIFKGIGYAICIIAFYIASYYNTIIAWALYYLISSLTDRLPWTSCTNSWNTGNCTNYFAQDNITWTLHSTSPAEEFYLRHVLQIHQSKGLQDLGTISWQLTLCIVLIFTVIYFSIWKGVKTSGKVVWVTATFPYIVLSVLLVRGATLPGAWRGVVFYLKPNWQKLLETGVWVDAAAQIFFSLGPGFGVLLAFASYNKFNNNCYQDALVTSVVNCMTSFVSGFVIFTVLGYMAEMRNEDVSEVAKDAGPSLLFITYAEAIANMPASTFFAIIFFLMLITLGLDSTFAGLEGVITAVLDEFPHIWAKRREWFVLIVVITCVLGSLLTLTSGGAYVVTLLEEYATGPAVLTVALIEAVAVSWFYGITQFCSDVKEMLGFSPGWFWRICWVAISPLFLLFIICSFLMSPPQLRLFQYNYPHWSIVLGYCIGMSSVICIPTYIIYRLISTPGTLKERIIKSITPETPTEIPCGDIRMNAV

Regarding `Nc1ccc(CN[C@H]2CC[C@@H](C(c3ccccc3)c3ccccc3)OC2)cc1`, at Transporter, affinity was put at a Ki of 12.6 nM.

On to `Oc1ccc(CN[C@H]2CC[C@@H](Cc3ccccc3)OC2)cc1`, for which the Ki is 2500 nM in test [1] and 240 nM at Transporter.

In the case of `Oc1ccc(CN[C@@H]2CO[C@H](C(c3ccccc3)c3ccccc3)C2)cc1`, the values for the Ki (in test [2]; in test [1]; on Transporter) were 943 nM, 1150 nM and 1510 nM, respectively.

Turning to `Oc1ccc(CCN[C@@H]2CO[C@H](C(c3ccccc3)c3ccccc3)C2)cc1`, the Ki in test [2] amounted to 260 nM; in test [1] it was 150 nM; on Transporter it was 165 nM.

Take `COc1ccc(CCN[C@@H]2CO[C@H](C(c3ccccc3)c3ccccc3)C2)cc1`: the Ki was 266 nM in test [2], 358 nM in test [1] and 198 nM at Transporter.

For the compound `Fc1ccc(CCN[C@@H]2CO[C@H](C(c3ccccc3)c3ccccc3)C2)cc1`, the Ki in test [2] was found to be 586 nM; in test [1] it was 1350 nM; at Transporter, 196 nM.

Consider `c1ccc(CCN[C@@H]2CO[C@H](C(c3ccccc3)c3ccccc3)C2)cc1`, for which the results for the Ki (in test [2]; in test [1]; on Transporter) were 642 nM, 2050 nM and 427 nM, respectively.

Turning to `Oc1ccc(CN[C@H]2CO[C@H](C(c3ccccc3)c3ccccc3)C2)cc1`, the values for the Ki (in test [2]; in test [1]; at Transporter) were 3690 nM, 408 nM and 975 nM, respectively.

Regarding `c1ccc(CCN[C@H]2CO[C@H](C(c3ccccc3)c3ccccc3)C2)cc1`, the Ki was 454 nM in test [2], 844 nM in test [1] and 739 nM at Transporter.

For the compound `Oc1ccc(CN[C@@H]2CO[C@H](C(c3ccc(F)cc3)c3ccc(F)cc3)C[C@H]2O)cc1`, the Ki in test [2] came out at 38.4 nM; in test [1], 58.4 nM; at Transporter it was 4.2 nM.

With `Fc1ccc(C(c2ccc(F)cc2)[C@@H]2CC[C@H](NCc3ccc4c(c3)CCO4)CO2)cc1`, the Ki in test [2] amounted to 11.2 nM; in test [1], 3 nM; on Transporter it was 6.1 nM.

As for `Nc1ccc(CN[C@H]2CC[C@@H](C(c3ccc(F)cc3)c3ccc(F)cc3)OC2)cc1`, the Ki in test [2] stood at 32.5 nM; in test [1], 69.1 nM; at Transporter it was 8.4 nM.

With `Oc1ccc(CN[C@H]2CC[C@@H](CC(c3ccccc3)c3ccccc3)OC2)cc1`, the inhibition constant (Ki) worked out at 245 nM in test [2], 346 nM in test [1] and 181 nM on Transporter.

For `Oc1ccc(CN[C@H]2CC[C@@H](CCC(c3ccccc3)c3ccccc3)OC2)cc1`, the Ki in test [2] worked out at 45.7 nM; in test [1], 473 nM; at Transporter, 37.7 nM.
